From ChEMBL document CHEMBL1629633, “Prevalence of sulfonamide resistance genes in bacterial isolates from manured agricultural soils and pig slurry in the United Kingdom” (2009)

How the values were obtained:
Acinetobacter lwoffii [1] = test: Antimicrobial activity against Acinetobacter lwoffii isolate C2 harboring sul1 to sul3 genes assessed as antibiotic resistance breakpoint by agar dilution method; format: functional
Procedure, shortened: (§1)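 Agar dilution on Iso-Sensitest agar for MICs and resistance breakpoints. Each isolate's inoculum (100 μl) was adjusted to OD600 0.4. Isolates came from soil cores of a field given pig slurry, or from the pig slurry itself. They were picked from nonselective or antibiotic plates incubated aerobically at 28°C, purified by restreaking, checked for sul genes by PCR and identified by 16S rRNA sequencing.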

[2] = Antimicrobial activity against Psychrobacter ikaite isolate C20 harboring sul1 to sul3 genes assessed as antibiotic resistance breakpoint by agar dilution method; format: functional; procedure, shortened: as §1
Aerococcus viridans [3] = test: Antimicrobial activity against Aerococcus viridans isolate PGS22 harboring sul1 to sul3 genes assessed as antibiotic resistance breakpoint by agar dilution method; format: functional; procedure, shortened: as §1
[4] = Antimicrobial activity against Psychrobacter ikaite isolate C713 harboring sul1 to sul3 genes assessed as antibiotic resistance breakpoint by agar dilution method; format: functional
Procedure, shortened: (§2)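 Isolates were recovered from manured clay soil or pig slurry on Iso-Sensitest agar at 28°C. sul genes were detected by PCR, and identity was assigned by ~800 bp 16S rRNA sequencing. MICs and resistance breakpoints were found by agar dilution on Iso-Sensitest agar, with each inoculum (100 μl) adjusted to OD600 0.4.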

[5] = tested on: Acinetobacter calcoaceticus; test: Antimicrobial activity against Acinetobacter calcoaceticus isolate C35 harboring sul1 to sul3 genes assessed as antibiotic resistance breakpoint by agar dilution method; format: functional; procedure, shortened: as §1
Acinetobacter lwoffii [6] = test: Antimicrobial activity against Acinetobacter lwoffii isolate C37 harboring sul1 to sul3 genes assessed as antibiotic resistance breakpoint by agar dilution method; format: functional; procedure, shortened: as §1
Acinetobacter lwoffii [7] = test: Antimicrobial activity against Acinetobacter lwoffii isolate C15 harboring sul1 to sul3 genes assessed as antibiotic resistance breakpoint by agar dilution method; format: functional; procedure, shortened: as §1
Shigella flexneri = test: Antimicrobial activity against Shigella flexneri isolate C506 harboring sul1 to sul3 genes assessed as antibiotic resistance breakpoint by agar dilution method; format: functional; procedure, shortened: as §2
Acinetobacter baumannii = test: Antimicrobial activity against Acinetobacter baumannii isolate C442 harboring sul1 to sul3 genes assessed as antibiotic resistance breakpoint by agar dilution method; format: functional; procedure, shortened: as §1
Bacillus psychrodurans = test: Antimicrobial activity against Bacillus psychrodurans isolate C328 harboring sul1 to sul3 genes assessed as antibiotic resistance breakpoint by agar dilution method; format: functional, Psychrobacillus psychrodurans; procedure, shortened: as §1
[8] = tested on: Acinetobacter calcoaceticus; test: Antimicrobial activity against Acinetobacter calcoaceticus isolate C36 harboring sul1 to sul3 genes assessed as antibiotic resistance breakpoint by agar dilution method; format: functional; procedure, shortened: as §1
Acinetobacter lwoffii [9] = test: Antimicrobial activity against Acinetobacter lwoffii isolate C141 harboring sul1 to sul3 genes assessed as antibiotic resistance breakpoint by agar dilution method; format: functional; procedure, shortened: as §1
Pseudomonas borealis = test: Antimicrobial activity against Pseudomonas borealis isolate C5 harboring sul1 to sul3 genes assessed as antibiotic resistance breakpoint by agar dilution method; format: functional; procedure, shortened: as §1
Pseudomonas putida = test: Antimicrobial activity against Pseudomonas putida isolate C231 harboring sul1 to sul3 genes assessed as antibiotic resistance breakpoint by agar dilution method; format: functional; procedure, shortened: as §1
Aerococcus viridans [10] = test: Antimicrobial activity against Aerococcus viridans isolate PGS21 harboring sul1 to sul3 genes assessed as antibiotic resistance breakpoint by agar dilution method; format: functional; procedure, shortened: as §1
[11] = tested on: Acinetobacter rhizosphaerae; test: Antimicrobial activity against Acinetobacter rhizosphaerae isolate C44 harboring sul1 to sul3 genes assessed as antibiotic resistance breakpoint by agar dilution method; format: functional; procedure, shortened: as §1
[12] = tested on: Arthrobacter arilaitensis; test: Antimicrobial activity against Arthrobacter arilaitensis isolate C361 harboring sul1 to sul3 genes assessed as antibiotic resistance breakpoint by agar dilution method; format: functional, Glutamicibacter arilaitensis; procedure, shortened: as §1
Enterococcus sulfureus = test: Antimicrobial activity against Enterococcus sulfureus isolate PGS61 harboring sul1 to sul3 genes assessed as antibiotic resistance breakpoint by agar dilution method; format: functional; procedure, shortened: as §1
[13] = Antimicrobial activity against Acinetobacter sp. N2 isolate C439 harboring sul1 to sul3 genes assessed as antibiotic resistance breakpoint by agar dilution method; format: functional; procedure, shortened: as §1
[14] = Antimicrobial activity against Psychrobacter sp. DY9-2 isolate C711 harboring sul1 to sul3 genes assessed as antibiotic resistance breakpoint by agar dilution method; format: functional; procedure, shortened: as §2
Enterococcus hirae = test: Antimicrobial activity against Enterococcus hirae isolate PGS48 harboring sul1 to sul3 genes assessed as antibiotic resistance breakpoint by agar dilution method; format: functional; procedure, shortened: as §1
Pseudomonas fluorescens = test: Antimicrobial activity against Pseudomonas fluorescens isolate C131 harboring sul1 to sul3 genes assessed as antibiotic resistance breakpoint by agar dilution method; format: functional; procedure, shortened: as §1
[15] = tested on: Psychrobacter frigidicola; test: Antimicrobial activity against Psychrobacter frigidicola isolate C712 harboring sul1 to sul3 genes assessed as antibiotic resistance breakpoint by agar dilution method; format: functional; procedure, shortened: as §1
[16] = Antimicrobial activity against Psychrobacter ikaite isolate C410 harboring sul1 to sul3 genes assessed as antibiotic resistance breakpoint by agar dilution method; format: functional; procedure, shortened: as §2
Providencia stuartii = test: Antimicrobial activity against Providencia stuartii isolate C167 harboring sul1 to sul3 genes assessed as antibiotic resistance breakpoint by agar dilution method; format: functional; procedure, shortened: as §1
Pseudomonas lini = test: Antimicrobial activity against Pseudomonas lini isolate C701 harboring sul1 to sul3 genes assessed as antibiotic resistance breakpoint by agar dilution method; format: functional; procedure, shortened: as §1
[17] = tested on: Lysinibacillus sphaericus; test: Antimicrobial activity against Bacillus sphaericus isolate C237 harboring sul1 to sul3 genes assessed as antibiotic resistance breakpoint by agar dilution method; format: functional; procedure, shortened: as §1
[18] = Antimicrobial activity against Acinetobacter sp. An9 isolate PGS49 harboring sul1 to sul3 genes assessed as antibiotic resistance breakpoint by agar dilution method; format: functional; procedure, shortened: as §1
Acinetobacter lwoffii [19] = test: Antimicrobial activity against Acinetobacter lwoffii isolate PGS47 harboring sul1 to sul3 genes assessed as antibiotic resistance breakpoint by agar dilution method; format: functional; procedure, shortened: as §1
[20] = tested on: Stenotrophomonas maltophilia; test: Antimicrobial activity against Stenotrophomonas maltophilia isolate C422 harboring sul1 to sul3 genes assessed as antibiotic resistance breakpoint by agar dilution method; format: functional; procedure, shortened: as §2

Structure (SMILES)	Activity (Acinetobacter lwoffii [1])	Activity [2]	Activity (Aerococcus viridans [3])	Activity [4]	Activity [5]	Activity (Acinetobacter lwoffii [6])	Activity (Acinetobacter lwoffii [7])	Activity (Shigella flexneri)	Activity (Acinetobacter baumannii)	Activity (Bacillus psychrodurans)	Activity [8]	Activity (Acinetobacter lwoffii [9])	Activity (Pseudomonas putida)	Activity [11]	Activity [12]	Activity [13]	Activity [14]	Activity [15]	Activity (Pseudomonas lini)	Activity [17]	other results
O=C(N[C@H](CO)[C@H](O)c1ccc([N+](=O)[O-])cc1)C(Cl)Cl [CHLORAMPHENICOL]	16 µg/mL	16 µg/mL	16 µg/mL	16 µg/mL	16 µg/mL	16 µg/mL	16 µg/mL	16 µg/mL	16 µg/mL	16 µg/mL	16 µg/mL	16 µg/mL	16 µg/mL	16 µg/mL	16 µg/mL						Activity (Pseudomonas borealis): 16 µg/mL; Activity (Aerococcus viridans [10]): 16 µg/mL
CN(C)[C@@H]1C(O)=C(C(N)=O)C(=O)[C@@]2(O)C(O)=C3C(=O)c4c(O)cccc4[C@@](C)(O)[C@H]3C[C@@H]12 [TETRACYCLINE]	8 µg/mL	8 µg/mL	8 µg/mL	8 µg/mL	8 µg/mL	8 µg/mL	8 µg/mL	8 µg/mL	8 µg/mL	8 µg/mL	8 µg/mL	8 µg/mL	8 µg/mL	8 µg/mL	8 µg/mL	8 µg/mL	8 µg/mL	8 µg/mL			Activity (Enterococcus sulfureus): 8 µg/mL; Activity (Enterococcus hirae): 8 µg/mL; Activity (Pseudomonas fluorescens): 8 µg/mL; Activity [16]: 8 µg/mL; Activity (Pseudomonas borealis): 8 µg/mL; Activity (Providencia stuartii): 8 µg/mL; Activity (Aerococcus viridans [10]): 8 µg/mL
CC1(C)S[C@@H]2[C@H](NC(=O)[C@H](N)c3ccccc3)C(=O)N2[C@H]1C(=O)O [AMPICILLIN]								16 µg/mL				16 µg/mL	16 µg/mL						16 µg/mL		
COc1cc(Cc2cnc(N)nc2N)cc(OC)c1OC [TRIMETHOPRIM]	16 µg/mL	16 µg/mL		16 µg/mL	16 µg/mL	16 µg/mL	16 µg/mL	16 µg/mL			16 µg/mL	16 µg/mL		16 µg/mL		16 µg/mL	16 µg/mL	16 µg/mL	16 µg/mL	16 µg/mL	
NC[C@@H]1O[C@H](O[C@H]2[C@@H](O)[C@H](O[C@@H]3[C@@H](O)[C@H](N)C[C@H](N)[C@H]3O[C@H]3O[C@H](CN)[C@@H](O)[C@H](O)[C@H]3N)O[C@@H]2CO)[C@H](N)[C@@H](O)[C@@H]1O [FRAMYCETIN]			8 µg/mL				8 µg/mL	8 µg/mL		8 µg/mL		8 µg/mL	8 µg/mL	8 µg/mL	8 µg/mL						
CCn1cc(C(=O)O)c(=O)c2ccc(C)nc21 [NALIDIXIC ACID]	16 µg/mL	16 µg/mL	16 µg/mL	16 µg/mL	16 µg/mL	16 µg/mL	16 µg/mL	16 µg/mL	16 µg/mL	16 µg/mL	16 µg/mL	16 µg/mL	16 µg/mL	16 µg/mL	16 µg/mL	16 µg/mL	16 µg/mL	16 µg/mL	16 µg/mL	16 µg/mL	Activity [18]: 16 µg/mL; Activity (Acinetobacter lwoffii [19]): 16 µg/mL
CN[C@@H]1[C@H](O[C@H]2[C@H](O[C@H]3[C@H](O)[C@@H](O)[C@H](N=C(N)N)[C@@H](O)[C@@H]3N=C(N)N)O[C@@H](C)[C@]2(O)C=O)O[C@@H](CO)[C@H](O)[C@H]1O [STREPTOMYCIN]	16 µg/mL	16 µg/mL	16 µg/mL	16 µg/mL	16 µg/mL	16 µg/mL	16 µg/mL	16 µg/mL		16 µg/mL	16 µg/mL	16 µg/mL		16 µg/mL	16 µg/mL	16 µg/mL	16 µg/mL	16 µg/mL	16 µg/mL	16 µg/mL	Activity [18]: 16 µg/mL; Activity (Enterococcus sulfureus): 16 µg/mL; Activity [20]: 16 µg/mL; Activity (Enterococcus hirae): 16 µg/mL; Activity (Acinetobacter lwoffii [19]): 16 µg/mL; Activity (Providencia stuartii): 16 µg/mL
NC[C@H]1O[C@H](O[C@H]2[C@H](O)[C@@H](O[C@H]3O[C@H](CO)[C@@H](O)[C@H](N)[C@H]3O)[C@H](N)C[C@@H]2N)[C@H](O)[C@@H](O)[C@@H]1O [KANAMYCIN]								16 µg/mL		16 µg/mL		16 µg/mL									
